Measurements: ChEMBL document CHEMBL4823330, “Piperazinyl Bicyclic Derivatives as Selective Ligands of the α2δ-1 Subunit of Voltage-Gated Calcium Channels” (ACS Med Chem Lett, 2021)
Active and inactive are the calls of the source. No cut-off for these calls is given here.

Tests used:
[1] = molecular target: T1, Voltage-dependent calcium channel subunit alpha-2/delta-1 (Homo sapiens, UniProt P54289); test: Displacement of [3H]-gabapentin from human Cav alpha2delta1 expressed in CHO-K1 cell membranes incubated for 60 mins by scintillation counting method; parameters: species or system Membrane
Method in brief: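 Radioligand binding with [3H]-gabapentin on α2δ-1-enriched membranes from CHO-K1 cells expressing human Cav2.2/β3/α2δ1. Compounds were first screened at 10 μM. Ki was calculated for those giving more than 50% inhibition. Values are mean ± SD of two determinations.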

CYP3A4 = CYP3A4 (Homo sapiens, UniProt P08684); test: Inhibition of recombinant CYP3A4 (unknown origin) using BFC as substrate at 1 uM measured after 30 mins in presence of NADPH generating system by fluorescence assay relative to control; assay type: ADME; conditions: recombinant CYP3A4, probe BFC
Method in brief: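 Recombinant human CYP3A4 incubated with test compound at 1 μM. 7-Benzyloxy-4-trifluoromethylcoumarin (BFC) was the probe substrate, with fluorescence read-out, reported as percent inhibition.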

CYP2C19 = CYP2C19 (Homo sapiens, UniProt P33261); test: Inhibition of CYP2C19 (unknown origin) at 1 uM relative to control; assay type: ADME
Method in brief: (§1)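 Recombinant human CYP isoforms (1A2, 2C9, 2C19, 2D6) were each tested with compound at 1 μM. Read-out is percent inhibition.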

CYP1A2 = CYP1A2 (Homo sapiens, UniProt P05177); test: Inhibition of CYP1A2 (unknown origin) at 1 uM relative to control; assay type: ADME; method in brief: as §1
[2] = Efflux ratio of permeability in human Caco2 cells; assay type: ADME, cell-based; conditions: Caco-2
[3] = Permeability of compound in human Caco2 cells; assay type: ADME, cell-based; conditions: Caco-2, read-out: permeability
CYP2C9 = CYP2C9 (Homo sapiens, UniProt P11712); test: Inhibition of CYP2C9 (unknown origin) at 1 uM relative to control; assay type: ADME; method in brief: as §1
[4] = Metabolic stability in mouse liver microsomes assessed as intrinsic clearance per mg protein at 1 uM measured upto 60 mins in presence of NADPH generating system by UPLC-MS/MS analysis; assay type: ADME, Microsome; conditions: read-out: CLH
[5] = Metabolic stability in human liver microsomes assessed as intrinsic clearance per mg protein at 1 uM measured upto 60 mins in presence of NADPH generating system by UPLC-MS/MS analysis; assay type: ADME, Microsome; conditions: read-out: CLH
Mus musculus = test: Analgesic activity in CD1 mouse model of capsaicin-induced mechanical hypersensitivity assessed as reduction in mechanical hypersensitivity at 20 mg/kg, ip administered 30 mins prior to capsaicin stimulation and measured after 15 mins; assay type: functional; parameters: scale not given: the % may be the effect or the level left; conditions: time 45 min, 0.75 h
Method in brief: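 Male CD1 mice, 8–12 per group, given 20 mg/kg ip alongside vehicle and pregabalin comparator groups. Capsaicin test read out as percentage reduction in capsaicin-induced mechanical hypersensitivity.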

[6] = molecular target: Voltage-gated inwardly rectifying potassium channel KCNH2 (Homo sapiens, UniProt Q12809); test: Inhibition of human ERG
[7] = Metabolic stability in rat liver microsomes assessed as intrinsic clearance per mg protein at 1 uM measured upto 60 mins in presence of NADPH generating system by UPLC-MS/MS analysis; assay type: ADME, Microsome; conditions: read-out: CLH
[8] = AUC(0 to t) in CD1 mouse at 20 mg/kg, ip measured upto 24 hrs by UPLC-MS/MS analysis; assay type: ADME, organism-based; parameters: route intraperitoneal, dose 20 mg/kg, time <=24; conditions: in vivo
CYP2D6 = CYP2D6 (Homo sapiens, UniProt P10635); test: Inhibition of CYP2D6 (unknown origin) at 1 uM relative to control; assay type: ADME; method in brief: as §1
[9] = Induction of motor coordination impairment in CD1 mouse assessed as latency to fall at 20 mg/kg, ip measured upto 180 mins by rotarod test; assay type: organism-based; conditions: in vivo, 3 h
Method in brief: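 Mice were dosed at 20 mg/kg ip, with vehicle and pregabalin groups run in the same paradigm. Latency to fall from the elevated rotating drum was recorded at 30, 120 and 180 min after administration.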

[10] = Cmax in CD1 mouse at 20 mg/kg, ip measured upto 24 hrs by UPLC-MS/MS analysis; assay type: ADME, organism-based; parameters: route intraperitoneal, dose 20 mg/kg, time <=24; conditions: in vivo
Method in brief: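 Male CD1 mice given a single ip dose of 20 mg/kg. Cmax was taken from the plasma concentration profile.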

[11] = Lipophilicity, logD of compound at pH 7.4; assay type: physicochemical; conditions: buffer
[12] = Lipophilicity, logP of compound; assay type: physicochemical; conditions: octanol/water
[13] = molecular target: Sigma non-opioid intracellular receptor 1 (Homo sapiens) (UniProt Q99720); test: Binding affinity to sigma 1 receptor (unknown origin)
[14] = molecular target: 5-hydroxytryptamine receptor 1A (Homo sapiens) (UniProt P08908); test: Binding affinity to 5HT1A receptor (unknown origin)
[15] = molecular target: Delta-type opioid receptor (Homo sapiens) (UniProt P41143); test: Binding affinity to delta opioid receptor (unknown origin)
[16] = molecular target: Kappa-type opioid receptor (Homo sapiens) (UniProt P41145); test: Binding affinity to kappa opioid receptor (unknown origin)
[17] = molecular target: Sodium-dependent noradrenaline transporter (Homo sapiens) (UniProt P23975); test: Binding affinity to norepinephrine transporter (unknown origin)
[18] = molecular target: Histamine H1 receptor (Homo sapiens) (UniProt P35367); test: Binding affinity to histamine H1 receptor (unknown origin)
Mu-type opioid receptor = Mu-type opioid receptor (Homo sapiens, UniProt P35372); test: Binding affinity to mu opioid receptor (unknown origin)
[19] = molecular target: Alpha-1A adrenergic receptor (Homo sapiens) (UniProt P35348); test: Binding affinity to alpha1A receptor (unknown origin)
[20] = molecular target: Sodium-dependent dopamine transporter (Homo sapiens) (UniProt Q01959); test: Binding affinity to dopamine transporter (unknown origin)
[21] = molecular target: Sodium-dependent serotonin transporter (Homo sapiens) (UniProt P31645); test: Binding affinity to serotonin transporter (unknown origin)
[22] = molecular target: Alpha-2A adrenergic receptor (Homo sapiens) (UniProt P08913); test: Binding affinity to alpha2A receptor (unknown origin)
[23] = molecular target: 5-hydroxytryptamine receptor 2B (Homo sapiens) (UniProt P41595); test: Binding affinity to 5HT2B receptor (unknown origin)
[24] = molecular target: T1, Voltage-dependent calcium channel subunit alpha-2/delta-1; test: Displacement of [3H]-gabapentin from human Cav alpha2delta1 expressed in CHO-K1 cell membranes at 10 uM incubated for 60 mins by scintillation counting method relative to control; conditions: Membrane
Method in brief: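 Human α2δ-1-enriched membranes from CHO-K1 cells stably expressing human Cav2.2/β3/α2δ1. Test compound at 10 μM competes with [3H]-gabapentin radioligand, and percent inhibition of specific binding is recorded. Compounds exceeding 50% inhibition go on to Ki determination, with Ki values given as the mean of two determinations.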

Chain of CYP3A4 (P08684 whole entry): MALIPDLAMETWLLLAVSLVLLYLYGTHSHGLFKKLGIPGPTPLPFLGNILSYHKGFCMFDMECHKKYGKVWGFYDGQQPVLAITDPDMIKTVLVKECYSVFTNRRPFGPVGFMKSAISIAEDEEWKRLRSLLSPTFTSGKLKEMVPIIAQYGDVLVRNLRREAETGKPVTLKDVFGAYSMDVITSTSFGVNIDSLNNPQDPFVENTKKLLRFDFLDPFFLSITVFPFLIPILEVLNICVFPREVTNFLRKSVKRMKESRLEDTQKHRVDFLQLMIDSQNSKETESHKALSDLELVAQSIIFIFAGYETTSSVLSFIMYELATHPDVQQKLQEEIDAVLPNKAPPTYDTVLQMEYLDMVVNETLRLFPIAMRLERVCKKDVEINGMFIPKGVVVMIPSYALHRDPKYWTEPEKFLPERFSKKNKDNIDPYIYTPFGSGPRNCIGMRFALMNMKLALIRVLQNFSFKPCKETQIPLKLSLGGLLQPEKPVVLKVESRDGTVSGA
T1 sequence (P54289 25-956 limits assumed): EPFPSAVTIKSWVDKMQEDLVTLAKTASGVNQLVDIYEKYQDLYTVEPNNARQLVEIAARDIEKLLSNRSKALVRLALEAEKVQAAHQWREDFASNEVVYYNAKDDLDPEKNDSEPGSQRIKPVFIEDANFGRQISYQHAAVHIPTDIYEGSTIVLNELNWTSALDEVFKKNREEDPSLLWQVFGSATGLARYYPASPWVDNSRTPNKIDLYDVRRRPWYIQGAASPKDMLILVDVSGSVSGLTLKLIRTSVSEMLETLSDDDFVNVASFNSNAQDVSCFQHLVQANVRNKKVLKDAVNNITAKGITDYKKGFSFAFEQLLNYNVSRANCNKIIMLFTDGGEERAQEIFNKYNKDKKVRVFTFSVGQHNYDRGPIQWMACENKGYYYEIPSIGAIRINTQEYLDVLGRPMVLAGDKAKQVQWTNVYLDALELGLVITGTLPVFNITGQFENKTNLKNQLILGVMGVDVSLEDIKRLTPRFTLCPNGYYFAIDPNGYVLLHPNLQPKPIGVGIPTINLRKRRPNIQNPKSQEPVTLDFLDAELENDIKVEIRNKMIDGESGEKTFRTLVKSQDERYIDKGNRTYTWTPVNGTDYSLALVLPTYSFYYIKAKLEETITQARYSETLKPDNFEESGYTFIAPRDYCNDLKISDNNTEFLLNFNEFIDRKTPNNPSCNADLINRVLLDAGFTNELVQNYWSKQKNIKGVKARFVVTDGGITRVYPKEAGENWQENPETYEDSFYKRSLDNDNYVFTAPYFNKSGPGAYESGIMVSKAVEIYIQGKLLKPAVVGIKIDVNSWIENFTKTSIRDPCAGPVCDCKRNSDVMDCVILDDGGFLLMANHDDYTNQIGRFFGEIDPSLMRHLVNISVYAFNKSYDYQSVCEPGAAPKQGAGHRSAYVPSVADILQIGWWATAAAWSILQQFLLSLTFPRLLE
T1 sequence (P54289 957-1103 limits assumed): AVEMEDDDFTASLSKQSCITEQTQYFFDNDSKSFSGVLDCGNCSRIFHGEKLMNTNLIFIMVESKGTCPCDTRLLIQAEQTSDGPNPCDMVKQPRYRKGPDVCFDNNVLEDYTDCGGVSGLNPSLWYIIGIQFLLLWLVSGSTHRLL
Chain of Sodium-dependent noradrenaline transporter (Homo sapiens) (P23975 whole entry): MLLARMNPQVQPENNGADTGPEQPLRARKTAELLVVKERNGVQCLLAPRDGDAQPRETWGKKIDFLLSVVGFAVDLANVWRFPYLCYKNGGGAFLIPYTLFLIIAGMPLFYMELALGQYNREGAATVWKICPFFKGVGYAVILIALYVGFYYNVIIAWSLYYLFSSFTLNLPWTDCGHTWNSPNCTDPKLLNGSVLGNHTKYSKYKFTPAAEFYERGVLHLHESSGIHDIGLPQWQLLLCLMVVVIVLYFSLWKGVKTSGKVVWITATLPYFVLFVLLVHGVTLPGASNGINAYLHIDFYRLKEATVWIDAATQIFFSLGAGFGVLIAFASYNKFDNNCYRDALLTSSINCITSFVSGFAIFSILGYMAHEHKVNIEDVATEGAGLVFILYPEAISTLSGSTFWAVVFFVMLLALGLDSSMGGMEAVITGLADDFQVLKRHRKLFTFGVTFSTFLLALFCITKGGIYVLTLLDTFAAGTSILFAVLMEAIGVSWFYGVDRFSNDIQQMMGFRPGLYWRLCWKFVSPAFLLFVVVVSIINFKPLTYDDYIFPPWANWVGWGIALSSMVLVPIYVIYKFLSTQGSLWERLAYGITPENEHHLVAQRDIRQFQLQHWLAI
Chain of Sigma non-opioid intracellular receptor 1 (Homo sapiens) (Q99720 whole entry): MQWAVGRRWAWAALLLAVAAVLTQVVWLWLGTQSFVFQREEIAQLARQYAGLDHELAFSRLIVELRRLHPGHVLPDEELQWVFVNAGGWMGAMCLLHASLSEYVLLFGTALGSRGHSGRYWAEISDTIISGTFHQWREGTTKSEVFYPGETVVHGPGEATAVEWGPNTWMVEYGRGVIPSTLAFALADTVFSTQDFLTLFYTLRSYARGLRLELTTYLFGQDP
Chain of Sodium-dependent serotonin transporter (Homo sapiens) (P31645 whole entry, looked up): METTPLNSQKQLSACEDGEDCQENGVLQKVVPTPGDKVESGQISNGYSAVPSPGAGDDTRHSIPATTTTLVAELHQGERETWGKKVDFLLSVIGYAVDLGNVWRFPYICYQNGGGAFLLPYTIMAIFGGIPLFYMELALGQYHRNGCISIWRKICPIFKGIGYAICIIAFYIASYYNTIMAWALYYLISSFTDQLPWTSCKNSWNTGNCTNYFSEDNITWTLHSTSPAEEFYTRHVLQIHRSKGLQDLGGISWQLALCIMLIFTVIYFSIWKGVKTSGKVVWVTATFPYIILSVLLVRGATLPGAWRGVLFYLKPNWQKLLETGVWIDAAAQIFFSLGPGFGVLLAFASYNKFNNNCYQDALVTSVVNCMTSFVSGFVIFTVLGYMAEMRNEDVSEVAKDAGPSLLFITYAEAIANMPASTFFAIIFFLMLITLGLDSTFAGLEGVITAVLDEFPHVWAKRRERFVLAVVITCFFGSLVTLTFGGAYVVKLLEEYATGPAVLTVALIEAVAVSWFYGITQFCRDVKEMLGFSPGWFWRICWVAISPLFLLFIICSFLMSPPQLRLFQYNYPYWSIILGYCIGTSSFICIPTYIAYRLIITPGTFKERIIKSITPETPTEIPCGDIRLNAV
Chain of Sodium-dependent dopamine transporter (Homo sapiens) (Q01959 whole entry): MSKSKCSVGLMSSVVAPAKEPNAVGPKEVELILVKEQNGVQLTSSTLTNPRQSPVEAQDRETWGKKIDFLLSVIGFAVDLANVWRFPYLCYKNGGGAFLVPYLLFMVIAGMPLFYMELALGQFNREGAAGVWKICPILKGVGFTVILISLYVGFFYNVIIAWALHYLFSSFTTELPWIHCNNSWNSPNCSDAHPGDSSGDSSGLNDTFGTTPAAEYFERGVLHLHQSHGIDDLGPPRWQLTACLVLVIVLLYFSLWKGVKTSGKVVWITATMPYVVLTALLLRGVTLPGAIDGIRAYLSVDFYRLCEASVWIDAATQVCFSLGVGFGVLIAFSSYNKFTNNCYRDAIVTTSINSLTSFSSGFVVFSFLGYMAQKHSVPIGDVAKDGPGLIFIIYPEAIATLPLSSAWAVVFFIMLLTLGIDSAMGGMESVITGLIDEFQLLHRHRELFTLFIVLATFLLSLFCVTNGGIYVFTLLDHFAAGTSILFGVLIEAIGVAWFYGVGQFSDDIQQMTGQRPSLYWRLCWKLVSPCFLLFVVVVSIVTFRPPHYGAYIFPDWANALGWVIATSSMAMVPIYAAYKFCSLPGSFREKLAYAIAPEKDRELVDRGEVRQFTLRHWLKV
Chain of 5-hydroxytryptamine receptor 1A (Homo sapiens) (P08908 whole entry): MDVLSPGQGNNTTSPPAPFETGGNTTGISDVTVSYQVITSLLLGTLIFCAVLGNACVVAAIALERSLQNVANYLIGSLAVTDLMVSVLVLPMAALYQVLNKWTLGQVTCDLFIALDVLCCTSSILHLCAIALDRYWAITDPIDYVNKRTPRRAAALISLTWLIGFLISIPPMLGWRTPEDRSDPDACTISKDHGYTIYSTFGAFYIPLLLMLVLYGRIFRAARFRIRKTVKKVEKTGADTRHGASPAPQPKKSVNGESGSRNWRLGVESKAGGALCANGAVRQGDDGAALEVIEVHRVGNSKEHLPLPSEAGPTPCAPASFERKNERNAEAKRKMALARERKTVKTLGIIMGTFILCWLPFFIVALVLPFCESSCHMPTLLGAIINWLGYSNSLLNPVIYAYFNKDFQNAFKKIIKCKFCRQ
Chain of 5-hydroxytryptamine receptor 2B (Homo sapiens) (P41595 whole entry): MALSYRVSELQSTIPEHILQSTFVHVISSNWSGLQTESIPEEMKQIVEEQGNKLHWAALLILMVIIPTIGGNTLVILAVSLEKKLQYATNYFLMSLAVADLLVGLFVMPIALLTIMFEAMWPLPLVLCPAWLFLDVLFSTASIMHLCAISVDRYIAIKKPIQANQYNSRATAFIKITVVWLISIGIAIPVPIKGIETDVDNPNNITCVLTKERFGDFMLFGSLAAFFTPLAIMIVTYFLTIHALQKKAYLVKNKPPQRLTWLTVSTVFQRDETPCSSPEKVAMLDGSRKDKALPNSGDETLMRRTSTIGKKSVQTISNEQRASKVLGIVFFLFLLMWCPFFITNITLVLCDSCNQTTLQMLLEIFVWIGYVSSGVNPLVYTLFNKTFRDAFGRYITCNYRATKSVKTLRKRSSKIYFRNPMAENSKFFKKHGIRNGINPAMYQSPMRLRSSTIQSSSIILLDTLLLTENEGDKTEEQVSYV
Chain of Mu-type opioid receptor (P35372 whole entry): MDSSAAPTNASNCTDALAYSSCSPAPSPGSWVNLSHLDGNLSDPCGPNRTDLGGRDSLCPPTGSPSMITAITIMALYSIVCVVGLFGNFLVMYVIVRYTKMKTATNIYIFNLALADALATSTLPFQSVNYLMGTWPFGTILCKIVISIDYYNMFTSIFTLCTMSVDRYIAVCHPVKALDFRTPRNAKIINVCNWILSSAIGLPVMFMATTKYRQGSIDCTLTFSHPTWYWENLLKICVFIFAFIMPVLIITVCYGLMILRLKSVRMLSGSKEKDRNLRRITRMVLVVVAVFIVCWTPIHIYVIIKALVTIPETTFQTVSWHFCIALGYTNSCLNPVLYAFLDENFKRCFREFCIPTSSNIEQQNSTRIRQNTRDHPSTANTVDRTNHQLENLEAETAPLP

| SMILES | Ki [1] | inhibition at 0.5 h, 1 µM (CYP3A4) | other results |
| --- | --- | --- | --- |
| CCCC(c1nc2ccccc2c(=O)n1Cc1ccccc1)N1C[C@@H](C)N[C@@H](C)C1 (stereo partly drawn) | 4820 nM | 98% | – |
| CCC[C@H](c1nc2ccncc2c(=O)n1CC)N1CCN[C@H](C)C1 | 6 nM | 46% | inhibition at 1 µM (CYP2C19): < 50%; inhibition at 1 µM (CYP1A2): < 50%; efflux ratio [2]: 5.4; Papp [3]: 4.3 ×10⁻⁶ cm/s; inhibition at 1 µM (CYP2C9): < 50%; microsomal CLint at 1 µM [4]: 4.1 µL/min/mg; microsomal CLint at 1 µM [5]: 2.6 µL/min/mg; Activity (Mus musculus): 69%; IC50 [6]: > 10000 nM; microsomal CLint at 1 µM [7]: 3.9 µL/min/mg; AUC(0-t) at 24 h [8]: 8050 ng·h/mL; inhibition at 1 µM (CYP2D6): < 50%; Activity [9]: Non-Toxic; Cmax [10]: 3070 ng/mL; logD [11]: 0.49; logP [12]: 2.22 |
| CCC(c1nc2ccccc2c(=O)n1CCOC)N1C[C@@H](C)N[C@@H](C)C1 (stereo partly drawn) | 761 nM | 86% | – |
| CCC[C@H](c1nc2ccncc2c(=O)n1CC)N1CCN[C@@H](C)C1 | 27 nM | 56% | – |
| CCC[C@H](c1nc2ccc(Br)cc2c(=O)n1CC)N1CCN[C@H](C)C1 | 16 nM | 51% | Activity [13]: Active; Activity [14]: Active; Activity [15]: Active; Activity [16]: Active; Activity [17]: Active; Activity [18]: Active; Activity (Mu-type opioid receptor): Active; Activity [19]: Active; Activity [20]: Active; Activity [21]: Active; Activity [22]: Active; Activity [23]: Active |
| COCCn1c(CN2CCNCC2)nc2ccccc2c1=O | > 10000 nM | 6% | inhibition [24]: < 50% |
| CC(C)C[C@H](CN)CC(=O)O [PREGABALIN] | – | 43% | Activity (Mus musculus): 34%; Activity [9]: Toxic |
| CCCC(c1nc2cc(-c3ccncc3)ccc2c(=O)n1CC)N1C[C@@H](C)N[C@@H](C)C1 (stereo partly drawn) | 18 nM | 97% | – |
| CCC[C@H](c1nc2ccc(Br)cc2c(=O)n1CC)N1CCNC(C)(C)C1 | 1580 nM | 72% | – |
| CCCC(c1nc2ccccc2c(=O)n1C)N1C[C@@H](C)N[C@@H](C)C1 (stereo partly drawn) | 73 nM | 80% | – |
| CCC[C@H](c1nc2ccc(Br)cc2c(=O)n1CC)N1CCN[C@@H](CC)C1 | 123 nM | 97% | – |
| CCCC(c1nc2cc(Br)ccc2c(=O)n1CC)N1C[C@@H](C)N[C@@H](C)C1 (stereo partly drawn) | 15 nM | 97% | – |
| CCC(c1nc2ccccc2c(=O)n1CCOC)N1CCNCC1 (stereo not drawn) | 1810 nM | 37% | – |
| CCC[C@@H](c1nc2ccc(Br)cc2c(=O)n1CC)N1C[C@@H](C)N[C@@H](C)C1 | 2900 nM | 88% | – |
| CCCC(c1nc2ccccc2c(=O)n1CCOC)N1CCNCC1 (stereo not drawn) | 638 nM | 67% | – |
| CCC[C@H](c1nc2ccc(Br)cc2c(=O)n1CC)N1CCN[C@@H](C)C1 | 91 nM | 73% | Activity [13]: Active; Activity [14]: Active; Activity [15]: Active; Activity [16]: Active; Activity [17]: Active; Activity [18]: Active; Ki (Mu-type opioid receptor): 157 nM; Activity [19]: Active; Activity [20]: Active; Activity [21]: Active; Activity [22]: Active; Activity [23]: Active |
| CCC[C@@H](c1nc2ccc(Br)cc2c(=O)n1CC)N1CCN[C@@H](C)C1 | 479 nM | 33% | – |
| CCC[C@H](c1nc2ccc(Br)cc2c(=O)n1CC)N1C[C@@H](C)N[C@@H](C)C1 | 8 nM | 94% | – |

| SMILES | Ki [1] | inhibition at 0.5 h, 1 µM (CYP3A4) | other results |
| --- | --- | --- | --- |
| CCCC(c1nc2ccc(Br)cc2c(=O)n1CC)N1CCC(NC)CC1 (stereo not drawn) | 436 nM | 83% | – |
| CCCC(c1nc2cccc(Br)c2c(=O)n1CC)N1C[C@@H](C)N[C@@H](C)C1 (stereo partly drawn) | 66 nM | 95% | – |
| COCCn1c(C(C)N2CCNCC2)nc2ccccc2c1=O (stereo not drawn) | 4900 nM | 0% | – |
| CCC[C@@H](c1nc2ccncc2c(=O)n1CC)N1CCN[C@@H](C)C1 | > 1000 nM | 44% | – |
| CCCCC(c1nc2ccccc2c(=O)n1CCOC)N1C[C@@H](C)N[C@@H](C)C1 (stereo partly drawn) | 1340 nM | 97% | – |
| CCCC(c1nc2ccccc2c(=O)n1CC)N1C[C@@H](C)N[C@@H](C)C1 (stereo partly drawn) | 36 nM | 85% | – |
| CCC[C@@H](c1nc2ccncc2c(=O)n1CC)N1CCN[C@H](C)C1 | > 1000 nM | 15% | – |
| CCCC(c1nc2ccc(C#N)cc2c(=O)n1CC)N1C[C@@H](C)N[C@@H](C)C1 (stereo partly drawn) | 288 nM | 70% | – |
| CCCC(c1nc2ccccc2c(=O)n1CCOC)N1C[C@@H](C)N[C@@H](C)C1 (stereo partly drawn) | 241 nM | 94% | – |
| CCCC(c1nc2ccc(NCC)cc2c(=O)n1CC)N1C[C@@H](C)N[C@@H](C)C1 (stereo partly drawn) | 44 nM | 69% | – |
| CCCC(c1nc2ccc(Br)cc2c(=O)n1CC)N1CCNCC1 (stereo not drawn) | 76 nM | 65% | – |
| CCC[C@@H](c1nc2ccc(Br)cc2c(=O)n1CC)N1CCN[C@H](C)C1 | > 1000 nM | 21% | – |
| CCC(c1nc2ccccc2c(=O)n1CCCOC)N1C[C@@H](C)N[C@@H](C)C1 (stereo partly drawn) | > 10000 nM | – | inhibition [24]: < 50% |
| COCCn1c(C(CC2CC2)N2C[C@@H](C)N[C@@H](C)C2)nc2ccccc2c1=O (stereo partly drawn) | 413 nM | 94% | – |
| CCCC(c1nc2c(Br)cccc2c(=O)n1CC)N1C[C@@H](C)N[C@@H](C)C1 (stereo partly drawn) | > 1000 nM | – | – |
| CCCC(c1nc2ccc(-c3ccncc3)cc2c(=O)n1CC)N1C[C@@H](C)N[C@@H](C)C1 (stereo partly drawn) | 38 nM | 92% | – |
| CCCC(c1nc2ccc(Br)cc2c(=O)n1CC)N1C[C@@H](C)N[C@@H](C)C1 (stereo partly drawn) | 16 nM | 95% | – |
| CCCC(c1nc2ccccc2c(=O)n1Cc1ccco1)N1C[C@@H](C)N[C@@H](C)C1 (stereo partly drawn) | 230 nM | 99% | – |
